High-throughput results from PubChem BioAssay.
Most compounds without a hit are left out; they make up all but 1.1% or so of the library.
FXIa inh 1536 = factor XIa (human) inhibition. P03951. purified FXIa, Boc-Glu-Ala-Arg-AMC fluorogenic substrate. inhibition, % at 5 µM. hit rate 0.14% among 220,000;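 active = inhibition of at least 40%; inactive = inhibition below 40%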;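 also: fluorescence of freed AMC excited at 355 nm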
Target sequence (P03951 19-387 limits assumed): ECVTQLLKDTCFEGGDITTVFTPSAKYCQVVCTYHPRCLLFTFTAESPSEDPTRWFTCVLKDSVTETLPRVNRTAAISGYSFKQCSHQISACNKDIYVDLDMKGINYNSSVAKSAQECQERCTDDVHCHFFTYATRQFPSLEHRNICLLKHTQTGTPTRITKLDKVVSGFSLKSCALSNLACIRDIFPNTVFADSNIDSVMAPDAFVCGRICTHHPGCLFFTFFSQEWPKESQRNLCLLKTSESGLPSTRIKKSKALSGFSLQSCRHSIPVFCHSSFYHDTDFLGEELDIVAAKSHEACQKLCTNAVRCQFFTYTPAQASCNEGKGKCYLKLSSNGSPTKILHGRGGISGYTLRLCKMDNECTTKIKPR
Target sequence (P03951 388-625 limits assumed): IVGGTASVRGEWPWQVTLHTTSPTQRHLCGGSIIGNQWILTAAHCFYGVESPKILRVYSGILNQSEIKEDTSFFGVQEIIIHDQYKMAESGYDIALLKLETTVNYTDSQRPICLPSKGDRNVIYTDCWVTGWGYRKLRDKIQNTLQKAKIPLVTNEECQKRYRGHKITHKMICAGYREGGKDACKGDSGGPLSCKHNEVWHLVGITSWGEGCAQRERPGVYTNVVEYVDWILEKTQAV
Tb hexokinase = blocks Trypanosoma brucei hexokinase 1 activity | hit rate 0.11% among 220,000 | inhibition, % at 10 µM | recombinant TbHK1, G6PDH-coupled NADH A340;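 active = inhibition of 50% or more in the single-dose primary screen; inactive = inhibition below 50%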
Thrombin inh = inhibitors of human thrombin. P00734. alpha-thrombin, Boc-VPR-AMC fluorogenic substrate cleavage. hit rate 0.26% among 220,000. inhibition, % at 5 µM;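 active = inhibition at or above 40%; inactive = inhibition below 40%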
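Test system: human alpha-thrombin; medium: pH 7.5 Tris-saline with Tween 20; times: reaction at room temperature; signal: AMC fluorescence at 355 nm excitation and 460 nm emission; also added: Boc-VPR-AMC substrate, 15 µM final; dosing: one concentration per compound, 5 µM, with 0.2% DMSO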
hK5 inh = kallikrein 5 (human) inhibition. Q9Y337. recombinant hK5, fluorogenic AMC substrate cleavage. inhibition, % at 5 µM. hit rate 0.59% among 210,000. AID 873;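 active = inhibition of 40% or more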
FXIIa inh 1536 = inhibitors of human coagulation factor XIIa. purified FXIIa, Boc-QGR-AMC fluorogenic substrate, 2 h. inhibition, % at 5 µM. hit rate 0.3% among 220,000; in the data active = inhibition above about 40%
Hits are given with their value; i = inactive; nt = not tested or not shown.

SMILES	FXIa inh 1536	Tb hexokinase	Thrombin inh	hK5 inh	FXIIa inh 1536
Cc1ccc(C(=O)n2nc(-c3ccccc3)nc2NCc2ccco2)cc1	i	i	i	i	i
COc1cccc(C(=O)NNC(=O)Cc2ccc([N+](=O)[O-])cc2)c1	i	i	44	i	i
O=C(c1ccc(COc2ccccc2Br)o1)N1CCN(c2ccccn2)CC1	i	i	i	50	i
COc1ccc(-c2cc(C(F)F)n3ncc(C(=O)n4ccnc4C)c3n2)cc1	i	i	88	i	i
CC1=C/C(=N\NC(=S)Nc2cccnc2)CC(C)(C)C1	40	i	i	i	i
Cc1cc(C(=O)COC(=O)c2ccc[nH]c2=O)c(C)n1CCc1ccc(F)cc1	i	i	nt	44	i
COCCn1c(C)cc(C(=O)COC(=O)c2ccc[nH]c2=O)c1C	i	i	i	i	i
CC1=C(C(=O)NCc2ccccn2)C2(CCC(C)CC2)OC1=O (centres undefined)	i	i	i	115	i
Cc1ccc(C(=O)NCC(=O)OCC(=O)Nc2ccccc2C#N)s1	i	i	i	i	i
O=C(CN(Cc1ccccc1F)C(=O)Cn1nnc(-c2cccs2)n1)NCC1CCCO1 (centres undefined)	i	i	i	53	i
Clc1cccc(Cl)c1Cn1cnc2c(NCc3ccco3)ncnc21	i	i	i	61	i
COC(=O)CCCCCC(CCC(=O)OC)NC(C)=O (centres undefined)	i	i	i	51	i
Cc1nonc1OC(C)CNCCNc1ccc([N+](=O)[O-])cc1 (centres undefined)	i	i	i	i	43
Cc1ccc(Sc2cc(Cl)nc(N)n2)cc1	i	i	i	77	i
COc1ccc(C2=CC(=O)CC(c3ccc(OC)cc3)C2)cc1 (centres undefined)	i	i	i	i	i
COC(=O)CN(c1cc(Cl)ccc1OC)S(=O)(=O)c1ccc(C)cc1	i	i	i	i	i
O=C(NCc1ccccc1)c1cc(-c2cccs2)on1	i	i	i	i	i
Cc1cc(S(=O)(=O)NCc2ccc(N3CCN(C)CC3)cc2)c(C)s1	i	i	i	i	i
Cc1ccccc1Nc1nnc(SCC(=O)NC2CCCc3ccccc32)s1 (centres undefined)	i	i	i	i	i
Cc1ccc(OC(=O)CCN2C(=O)c3ccccc3C2=O)cc1C	i	i	i	nt	i
Cc1c(C=O)cnn1CCC(=O)O	nt	i	nt	nt	nt
O=C(NN1C(=O)/C(=C/C=C/c2ccco2)SC1=S)c1ccccc1O	i	63	i	i	i
COc1ccc(CNC(=O)CCSCc2cccc(Cl)c2)c(OC)c1	i	i	i	i	i
CCOc1ccc(C(=O)NCC(=O)OC(C)C(=O)NCc2ccco2)cc1OCC (centres undefined)	i	i	64	55	i
CC(NC(=O)c1ccco1)C(=O)OC(C)C(=O)NCc1ccccc1 (centres undefined)	i	i	i	41	i
SMILES	FXIa inh 1536	Tb hexokinase	Thrombin inh	hK5 inh	FXIIa inh 1536
Cn1cnc2c(NCc3ccco3)ncnc21	i	i	i	i	i
CCOC(=O)c1cnn(-c2nc(SC)nc3sc4c(c23)CCCC4)c1N	i	i	i	i	i
CC(=O)Oc1oc(-c2ccccc2)nc1C=Nc1ccc(N(C)C)cc1	i	i	i	i	i
Cc1ccc(Cn2c(=N)c(C(=O)NCc3ccco3)cc3c(=O)n4ccccc4nc32)cc1	i	i	i	41	i
C=CCc1cccc(/C=N/NC(=O)CNc2ccccc2)c1O	i	i	46	i	i
CCc1ccc(Nc2ncc3c(n2)CC(C)(C)CC3=O)cc1	i	i	i	i	i
Cc1cc(S(=O)(=O)N2CCN=C2c2ccccc2)c(Cl)cc1Cl	i	i	i	i	i
CC(C)CCNS(=O)(=O)c1ccc(-c2ccc(S(=O)(=O)NCCC(C)C)cc2)cc1	i	i	i	i	i
CCCCCCCCCCCC(=O)N1CC(=O)NC(=O)C1	i	i	i	54	46
COc1ccccc1N=Cc1nc(-c2ccccc2)oc1OC(C)=O	43	i	i	i	i
O=c1[nH]c(=O)n(Cc2ccccc2)c2c1C(C(F)(F)F)(C(F)(F)F)N=C(c1ccco1)N2	i	i	40	147	i
Cc1nnc(NC(=O)c2c(F)cccc2F)s1	i	i	i	i	i
